This is an account of results in ChEMBL document CHEMBL4014309, “Development of an Acrylate Derivative Targeting the NLRP3 Inflammasome for the Treatment of Inflammatory Bowel Disease” (J Med Chem, 2017).

Counter-ions that a name gives are not always drawn. Activity calls are given as the source filed them. No cut-off for these calls is given here.

Test system in one data set: not listed separately
Nature of the data set: Cysteamine reactivity of the compound in PBS assessed as second order rate constant for free cysteamine release at 250 uM and pH 7.4 after 90 mins by DTNB reagent based RP-UHPLC analysis.
Conditions: not given
The essentials: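 Compound (250 µM) was mixed with equimolar cysteamine in pH 7.4 PBS containing 12.5% CH3CN at 37 °C. Free cysteamine was tracked with DTNB at several time points over 90 min. Second-order k2 came from 1/[CAM] = 1/[CAM]0 + kt, using 3–10 points per plot; mean ± SEM of ≥3 experiments.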
On to `COC(=O)/C=C/C(=O)OC` [DIMETHYL FUMARATE], for which the K is 39 M⁻¹ s⁻¹.

Take `C=C(C(=O)OCC)C(OCCC(=O)OCC)c1ccccc1Cl` (stereo not drawn): the K turned out to be 0.734 M⁻¹ s⁻¹.

As for `C=C(C(=O)O)C(O)c1ccc(Cl)cc1Cl` (stereo not drawn), the Drug metabolism result is “Metabolite not detected”.

Take `CCOC(=O)C(C)Cc1ccccc1Cl` (stereo not drawn): the Drug metabolism result is recorded as “Metabolite not detected”.

With `C=C(C(=O)OCC)C(O)c1ccc(Cl)cc1Cl` (stereo not drawn), the K was 1.34 M⁻¹ s⁻¹.

`C=C(C(=O)OCC)C(OCCC(=O)OCC)c1ccc(Cl)cc1Cl` (stereo not drawn): the K stood at 0.292 M⁻¹ s⁻¹.

For the compound `C=C(C(=O)OCC)C(OC(C)=O)c1ccccc1Cl` (stereo not drawn), the K was determined as 56.2 M⁻¹ s⁻¹.

Test system in another data set: not listed separately
The data set can be described thus: Cytotoxicity against human THP1 cells assessed as reduction in cell viability after 72 hrs by MTT assay. Conditions: THP-1 cells, read-out: TC50. It counts as cell-based. The essentials: (§1)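 Human THP-1 cells were exposed to 0.1–100 µM for 72 h, and viability was read by MTT. TC50 is the concentration that cuts viability by 50%; percent viable cells at 100 µM is also reported. Mean ± SEM of ≥3 experiments.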
For orientation: Tetrazolium assays rely on reduction of a dye to a coloured formazan, in cell work by metabolically active cells.
On to `COC(=O)/C=C/C(=O)OC` [DIMETHYL FUMARATE], for which the CC50 at 72 h came to 95.5 µM.

Consider `C=C(C(=O)OCC)C(OCCC(=O)OCC)c1ccccc1Cl` (stereo not drawn), for which the CC50 at 72 h was over 100 µM.

In the case of `C=C(C(=O)O)C(O)c1ccc(Cl)cc1Cl` (stereo not drawn), the CC50 at 72 h is over 100 µM.

`Cc1ccc(S(=O)(=O)/C=C/C#N)cc1`: the CC50 at 72 h was 1.5 µM.

Take `CCOC(=O)C(C)Cc1ccccc1Cl` (stereo not drawn): the CC50 at 72 h was over 100 µM.

As to `C=C(C(=O)OCC)C(O)c1ccc(Cl)cc1Cl` (stereo not drawn), the CC50 at 72 h stood at 68.3 µM.

`C=C(C(=O)OCC)C(OCCC(=O)OCC)c1ccc(Cl)cc1Cl` (stereo not drawn): the CC50 at 72 h was over 100 µM.

For the compound `C=C(C(=O)OCC)C(OC(C)=O)c1ccccc1Cl` (stereo not drawn), the CC50 at 72 h amounted to 33.3 µM.

Test system in a further data set: not listed separately
The data set can be described thus: Cytotoxicity against human THP1 cells assessed as cell viability at 100 uM after 72 hrs by MTT assay. It counts as cell-based. Conditions: THP-1 cells, read-out: Activity. The essentials:
as §1
Consider `C=C(C(=O)OCC)C(OCCC(=O)OCC)c1ccccc1Cl` (stereo not drawn), for which the viability at 72 h, 100 µM worked out at 95.7%.

For the compound `C=C(C(=O)O)C(O)c1ccc(Cl)cc1Cl` (stereo not drawn), the viability at 72 h, 100 µM amounted to 88.1%.

On to `CCOC(=O)C(C)Cc1ccccc1Cl` (stereo not drawn), for which the viability at 72 h, 100 µM came to 86.1%.

As to `C=C(C(=O)OCC)C(OCCC(=O)OCC)c1ccc(Cl)cc1Cl` (stereo not drawn), the viability at 72 h, 100 µM was found to be 87.7%.

The next data set has as its target NACHT, LRR and PYD domains-containing protein 3 (Homo sapiens) (UniProt Q96P20). The data set can be described thus: Inhibition of recombinant human NLRP3 ATPase assessed as hydrolysis of ATP at 100 uM preincubated for 15 mins followed by addition of ATP measured after 40 mins by ADP-Glo assay.
Conditions: not given
The essentials: (§2)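 Human recombinant NLRP3 (0.105 µg) in 20 mM Tris-HCl pH 7.8, 133 mM NaCl, 20 mM MgCl2, 3 mM KCl, 0.56 mM EDTA, 0.5% DMSO. Compound (100 or 50 µM) was preincubated 15 min at 37 °C, then ATP (250 µM) was added for 40 min at 37 °C. ADP was read by ADP-Glo luminescence. Result is % inhibition vs vehicle; mean ± SEM, ≥3 experiments.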
In general terms: ADP-Glo turns the ADP formed in a reaction into a luminescent signal.
Turning to `COC(=O)/C=C/C(=O)OC` [DIMETHYL FUMARATE], the inhibition entry is “inactive”.

`C=C(C(=O)OCC)C(OCCC(=O)OCC)c1ccccc1Cl` (stereo not drawn): the inhibition stood at 56%.

In the case of `C=C(C(=O)O)C(O)c1ccc(Cl)cc1Cl` (stereo not drawn), the inhibition stood at 43%.

Regarding `CCOC(=O)C(C)Cc1ccccc1Cl` (stereo not drawn), the inhibition amounted to 12%.

`C=C(C(=O)OCC)C(O)c1ccc(Cl)cc1Cl` (stereo not drawn): the inhibition stood at 35%.

For another data set the target is unchanged. The data set can be described thus: Inhibition of recombinant human NLRP3 ATPase assessed as hydrolysis of ATP at 50 uM preincubated for 15 mins followed by addition of ATP measured after 40 mins by ADP-Glo assay.
Conditions: not given
The essentials:
as §2
For `COC(=O)/C=C/C(=O)OC` [DIMETHYL FUMARATE], the inhibition entry is “inactive”.

Turning to `C=C(C(=O)OCC)C(OCCC(=O)OCC)c1ccccc1Cl` (stereo not drawn), the inhibition amounted to 27%.

For the compound `C=C(C(=O)O)C(O)c1ccc(Cl)cc1Cl` (stereo not drawn), the inhibition was 11%.

For the compound `CCOC(=O)C(C)Cc1ccccc1Cl` (stereo not drawn), the inhibition result was “inactive”.

Regarding `C=C(C(=O)OCC)C(O)c1ccc(Cl)cc1Cl` (stereo not drawn), the inhibition is 19%.

In the case of `C=C(C(=O)OCC)C(OCCC(=O)OCC)c1ccc(Cl)cc1Cl` (stereo not drawn), the inhibition was found to be 10%.

The next data set shares this target. The data set can be described thus: Inhibition of NLRP3 in PMA-differentiated and LPS-primed human THP1 cells assessed as decrease in ATP-induced pyroptosis measured as LDH activity at 10 uM preincubated for 1 hr followed by ATP addition measured after 1 hr by colorimetric assay relative to control.
Conditions: not given
The essentials: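 THP-1 cells were PMA-differentiated and LPS-primed, then pretreated with vehicle or compound (10 µM, 1 h). Pyroptosis was triggered with ATP (5 mM). LDH in supernatant was measured colorimetrically 1 h after ATP and expressed as percent decrease versus vehicle, mean ± SEM of ≥3 experiments.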
Consider `COC(=O)/C=C/C(=O)OC` [DIMETHYL FUMARATE], for which the inhibition was 65.2%.

With `C=C(C(=O)O)C(O)c1ccc(Cl)cc1Cl` (stereo not drawn), the inhibition came to 40.2%.

Turning to `CCOC(=O)C(C)Cc1ccccc1Cl` (stereo not drawn), the inhibition stood at 3.8%.

Turning to `C=C(C(=O)OCC)C(O)c1ccc(Cl)cc1Cl` (stereo not drawn), the inhibition is 74.4%.

Another data set concerns the target NACHT, LRR and PYD domains-containing protein 3 (Mus musculus) (UniProt Q8R4B8). The data set can be described thus: Inhibition of NLRP3 inflammasome in LPS-primed C57BL/6 mouse bone marrow derived macrophages assessed as reduction in ATP-induced IL-1beta production at 10 to 100 uM preincubated for 1 hr followed by stimulation with ATP measured after 30 mins by ELISA.
Conditions: not given
The essentials: (§3)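 C57BL/6 bone marrow macrophages, differentiated with 20% L-cell medium, were primed with LPS (1 µg/mL, 3 h). They were then exposed to compound or vehicle for 1 h and stimulated with ATP (5 mM, 30 min). IL-1β released into the medium was measured by ELISA.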
(An ELISA detects its analyte on a solid surface through an enzyme-linked reagent.)
As for `Cc1ccc(S(=O)(=O)/C=C/C#N)cc1`, the inhibition entry is “Active”.

A further data set has the same target. The data set can be described thus: Inhibition of NLRP3 inflammasome in LPS-primed C57BL/6 mouse bone marrow derived macrophages assessed as reduction in nigericin-induced IL-1beta production at 10 to 100 uM preincubated for 1 hr followed by stimulation with nigericin measured after 30 mins by ELISA.
Conditions: not given
The essentials:
(§4)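 Bone marrow macrophages from C57BL/6 mice, differentiated with 20% L-cell medium, primed with LPS (1 µg/mL, 3 h). Test agent or vehicle was added for 1 h, then ATP (5 mM, 30 min) or nigericin (10 µM, 30 min). IL-1β in the medium was measured by ELISA. LDH in the medium was measured colorimetrically as % of total cellular LDH.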
Regarding `Cc1ccc(S(=O)(=O)/C=C/C#N)cc1`, the inhibition result is “Active”.

Another data set has the same target. Nature of the data set: Inhibition of NLRP3 inflammasome in LPS-primed C57BL/6 mouse bone marrow derived macrophages assessed as reduction in ATP-induced IL-1beta production at 1 to 100 uM preincubated for 1 hr followed by stimulation with ATP measured after 30 mins by ELISA.
Conditions: not given
The essentials:
as §3
`COC(=O)/C=C/C(=O)OC` [DIMETHYL FUMARATE]: the inhibition entry was “Active”.

The next data set shares this target. Nature of the data set: Inhibition of NLRP3 inflammasome in LPS-primed C57BL/6 mouse bone marrow derived macrophages assessed as reduction in nigericin-induced IL-1beta production at 1 to 100 uM preincubated for 1 hr followed by stimulation with nigericin measured after 30 mins by ELISA.
Conditions: not given
The essentials:
as §4
On to `COC(=O)/C=C/C(=O)OC` [DIMETHYL FUMARATE], for which the inhibition entry was “Active”.

The next data set deals with NACHT, LRR and PYD domains-containing protein 3 (Homo sapiens) (UniProt Q96P20). Nature of the data set: Irreversible inhibition of His-FLAG- tagged NLRP3-ATPase (unknown origin) at 100 uM preincubated for 55 mins followed by ATP addition measured after 40 mins by ADP-Glo assay.
NACHT, LRR and PYD domains-containing protein 3 (Homo sapiens), sequence (Q96P20 whole entry, the tested form may be a part): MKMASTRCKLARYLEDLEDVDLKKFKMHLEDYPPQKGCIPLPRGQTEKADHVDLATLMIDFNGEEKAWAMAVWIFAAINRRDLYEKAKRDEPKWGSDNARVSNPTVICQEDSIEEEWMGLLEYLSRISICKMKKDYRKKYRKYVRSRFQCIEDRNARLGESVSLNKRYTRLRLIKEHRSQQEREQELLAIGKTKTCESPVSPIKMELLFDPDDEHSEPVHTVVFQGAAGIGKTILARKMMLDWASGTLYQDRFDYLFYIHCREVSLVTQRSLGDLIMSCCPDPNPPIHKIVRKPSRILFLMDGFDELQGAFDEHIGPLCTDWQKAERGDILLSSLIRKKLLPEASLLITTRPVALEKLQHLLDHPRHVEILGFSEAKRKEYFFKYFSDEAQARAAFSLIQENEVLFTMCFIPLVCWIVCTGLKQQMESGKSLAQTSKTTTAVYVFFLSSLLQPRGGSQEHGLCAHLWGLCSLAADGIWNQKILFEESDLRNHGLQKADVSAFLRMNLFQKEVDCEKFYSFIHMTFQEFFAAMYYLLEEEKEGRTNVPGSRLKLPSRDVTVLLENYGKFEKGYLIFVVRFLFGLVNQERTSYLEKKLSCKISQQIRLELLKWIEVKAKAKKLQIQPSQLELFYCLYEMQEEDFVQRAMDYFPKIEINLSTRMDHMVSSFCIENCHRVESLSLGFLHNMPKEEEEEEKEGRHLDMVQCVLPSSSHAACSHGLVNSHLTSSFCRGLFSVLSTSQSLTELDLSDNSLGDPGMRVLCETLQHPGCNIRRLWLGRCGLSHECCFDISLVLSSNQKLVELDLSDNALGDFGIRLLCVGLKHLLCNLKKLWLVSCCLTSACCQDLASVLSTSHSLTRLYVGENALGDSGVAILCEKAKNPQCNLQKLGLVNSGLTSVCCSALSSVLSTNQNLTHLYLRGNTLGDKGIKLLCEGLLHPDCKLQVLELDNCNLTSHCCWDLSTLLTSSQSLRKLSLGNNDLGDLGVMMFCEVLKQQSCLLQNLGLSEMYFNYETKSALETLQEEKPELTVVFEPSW
Conditions: not given
The essentials:
(§5)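 His-FLAG NLRP3 (105 ng/well) captured on anti-FLAG-coated, BSA-blocked wells for 3 h at 4 °C. Compound (100 µM final, 2% DMSO) preincubated 55 min at 37 °C. Wells were washed three times (or not washed), then ATP (250 µM) was added for 40 min at 37 °C. ADP was read by ADP-Glo. Equal protein loading was checked by anti-His ELISA.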
`CCOC(=O)C(C)Cc1ccccc1Cl` (stereo not drawn) came in with an inhibition of 10%.

The next data set has the same target. Nature of the data set: Irreversible inhibition of His-FLAG- tagged NLRP3-ATPase (unknown origin) at 100 uM preincubated for 55 mins followed by compound wash-out and ATP addition measured after 40 mins by ADP-Glo assay.
Conditions: not given
The essentials: as §5
In the case of `CCOC(=O)C(C)Cc1ccccc1Cl` (stereo not drawn), the inhibition entry was “inactive”.

Another data set has the same target. The data set can be described thus: Inhibition of recombinant human NLRP3 ATPase assessed as hydrolysis of ATP preincubated for 15 mins followed by addition of ATP measured after 40 mins by ADP-Glo assay.
Conditions: not given
The essentials: as §2
For `C=C(C(=O)OCC)C(OCCC(=O)OCC)c1ccccc1Cl` (stereo not drawn), the inhibition result was “Dose-dependent effect”.

Take `C=C(C(=O)O)C(O)c1ccc(Cl)cc1Cl` (stereo not drawn): the inhibition entry is “Dose-dependent effect”.

Turning to `CCOC(=O)C(C)Cc1ccccc1Cl` (stereo not drawn), the inhibition result is “Dose-dependent effect”.

`C=C(C(=O)OCC)C(O)c1ccc(Cl)cc1Cl` (stereo not drawn): the inhibition entry was “Dose-dependent effect”.

In the next data set the target is NACHT, LRR and PYD domains-containing protein 3 (Mus musculus) (UniProt Q8R4B8). Nature of the data set: Inhibition of NLRP3 inflammasome in LPS-primed C57BL/6 mouse bone marrow derived macrophages assessed as reduction in ATP-induced pyroptosis at 10 to 100 uM preincubated for 1 hr followed by stimulation with ATP measured after 30 mins by LDH release assay.
NACHT, LRR and PYD domains-containing protein 3 (Mus musculus), sequence (Q8R4B8 whole entry, the tested form may be a part): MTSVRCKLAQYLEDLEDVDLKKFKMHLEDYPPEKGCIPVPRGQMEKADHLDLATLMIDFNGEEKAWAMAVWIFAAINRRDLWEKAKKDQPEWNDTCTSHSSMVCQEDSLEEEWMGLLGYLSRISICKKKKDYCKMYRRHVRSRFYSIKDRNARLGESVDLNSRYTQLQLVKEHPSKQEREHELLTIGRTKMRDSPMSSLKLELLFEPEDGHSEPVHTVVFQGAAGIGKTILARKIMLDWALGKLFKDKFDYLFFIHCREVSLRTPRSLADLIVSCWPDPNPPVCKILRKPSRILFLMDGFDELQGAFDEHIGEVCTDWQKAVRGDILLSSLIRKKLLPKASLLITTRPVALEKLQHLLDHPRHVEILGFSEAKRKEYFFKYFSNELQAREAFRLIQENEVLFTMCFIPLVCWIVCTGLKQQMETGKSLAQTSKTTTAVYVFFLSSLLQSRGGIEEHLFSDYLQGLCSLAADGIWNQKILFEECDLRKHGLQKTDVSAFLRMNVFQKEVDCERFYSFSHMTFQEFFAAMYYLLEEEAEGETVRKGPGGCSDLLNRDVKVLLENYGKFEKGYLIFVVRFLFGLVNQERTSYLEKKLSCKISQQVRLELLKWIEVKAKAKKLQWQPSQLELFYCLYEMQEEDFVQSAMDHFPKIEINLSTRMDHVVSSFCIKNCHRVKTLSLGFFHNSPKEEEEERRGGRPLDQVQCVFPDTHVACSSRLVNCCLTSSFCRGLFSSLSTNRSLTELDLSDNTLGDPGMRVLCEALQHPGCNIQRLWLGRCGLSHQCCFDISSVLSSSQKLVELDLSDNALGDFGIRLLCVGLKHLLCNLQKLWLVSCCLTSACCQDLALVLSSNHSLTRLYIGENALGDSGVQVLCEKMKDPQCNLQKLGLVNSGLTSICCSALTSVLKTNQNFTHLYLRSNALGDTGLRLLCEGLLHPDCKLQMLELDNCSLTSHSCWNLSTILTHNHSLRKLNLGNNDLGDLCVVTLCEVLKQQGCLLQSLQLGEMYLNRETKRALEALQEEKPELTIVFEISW
Conditions: not given
The essentials:
as §4
`Cc1ccc(S(=O)(=O)/C=C/C#N)cc1`: the inhibition result is “Active”.

The next data set has the same target. The data set can be described thus: Inhibition of NLRP3 inflammasome in LPS-primed C57BL/6 mouse bone marrow derived macrophages assessed as reduction in nigericin-induced pyroptosis at 10 to 100 uM preincubated for 1 hr followed by stimulation with ATP measured after 30 mins by LDH release assay.
Conditions: not given
The essentials:
as §4
`Cc1ccc(S(=O)(=O)/C=C/C#N)cc1`: the inhibition result was “Active”.

A further data set has the same target. The data set can be described thus: Inhibition of NLRP3 inflammasome in LPS-primed C57BL/6 mouse bone marrow derived macrophages assessed as reduction in ATP-induced pyroptosis at 1 to 100 uM preincubated for 1 hr followed by stimulation with ATP measured after 30 mins by LDH release assay.
Conditions: not given
The essentials: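 LPS-primed (1 µg/mL, 3 h) C57BL/6 bone marrow macrophages were treated with compound or vehicle for 1 h, then given ATP (5 mM, 30 min). LDH in the medium was measured and expressed as percent of total cellular LDH.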
`COC(=O)/C=C/C(=O)OC` [DIMETHYL FUMARATE]: the inhibition result was “Active”.

For the next data set the target is unchanged. The data set can be described thus: Inhibition of NLRP3 inflammasome in LPS-primed C57BL/6 mouse bone marrow derived macrophages assessed as reduction in nigericin-induced pyroptosis at 1 to 100 uM preincubated for 1 hr followed by stimulation with ATP measured after 30 mins by LDH release assay.
Conditions: not given
The essentials:
as §4
Consider `COC(=O)/C=C/C(=O)OC` [DIMETHYL FUMARATE], for which the inhibition result is “Active”.

In general, inhibition refers to the drop in the measured response relative to a control, in per cent.
